Experimental data as given in ChEMBL document CHEMBL1759954, “Synthesis of some novel 3-(1-(1-substitutedpiperidin-4-yl)-1H-1,2,3-triazol-4-yl)-5-substituted phenyl-1,2,4-oxadiazoles as antifungal agents” (2011).
Values after ≈ are worked out from the molar mass of the structure shown. Active and inactive are the calls of the source. The rule behind the calls is not given here.

Key:
[1] = tested on: Aspergillus flavus; experiment: Antifungal activity against Aspergillus flavus; format: functional
Procedure, shortened: (§1)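 In vitro MIC determination by standard agar method, cited from earlier work; fungal strains tested were Candida albicans, Fusarium oxysporum, Aspergillus flavus, Aspergillus niger and Cryptococcus neoformans, with miconazole and fluconazole run as reference standards.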

[2] = tested on: Aspergillus niger; experiment: Antifungal activity against Aspergillus niger; format: functional; procedure, shortened: as §1
[3] = tested on: Candida albicans; experiment: Antifungal activity against Candida albicans; format: functional; procedure, shortened: as §1
[4] = tested on: Fusarium oxysporum; experiment: Antifungal activity against Fusarium oxysporum; format: functional; procedure, shortened: as §1
[5] = tested on: Cryptococcus neoformans; experiment: Antifungal activity against Cryptococcus neoformans; format: functional; procedure, shortened: as §1
[6] = tested on: Aspergillus niger; experiment: Antifungal activity against Aspergillus niger up to 200 ug/ml; format: functional, organism-based; procedure, shortened: as §1
[7] = tested on: Cryptococcus neoformans; experiment: Antifungal activity against Cryptococcus neoformans up to 200 ug/ml; format: functional, organism-based; procedure, shortened: as §1
[8] = tested on: Fusarium oxysporum; experiment: Antifungal activity against Fusarium oxysporum up to 200 ug/ml; format: functional, organism-based; procedure, shortened: as §1
[9] = tested on: Aspergillus flavus; experiment: Antifungal activity against Aspergillus flavus up to 200 ug/ml; format: functional, organism-based; procedure, shortened: as §1

SMILES | MIC [1] | MIC [2] | MIC [3] | MIC [4] | MIC [5] | Activity [6] | Activity [7] | Activity [8] | Activity [9]
OC(Cn1cncn1)(Cn1cncn1)c1ccc(F)cc1F [FLUCONAZOLE] | 5 µg/mL (≈ 16.3 µM) | 10 µg/mL (≈ 32.7 µM) | 5 µg/mL (≈ 16.3 µM) | 5 µg/mL (≈ 16.3 µM) | 5 µg/mL (≈ 16.3 µM) |  |  |  | 
CN1CCC(n2cc(-c3noc(-c4ccccc4)n3)nn2)CC1 | 30 µg/mL (≈ 96.7 µM) |  | 50 µg/mL (≈ 161 µM) | 60 µg/mL (≈ 193 µM) |  | inactive | inactive |  | 
CCCC(=O)N1CCC(n2cc(-c3noc(-c4ccccc4)n3)nn2)CC1 | 35 µg/mL (≈ 95.5 µM) | 47.5 µg/mL (≈ 130 µM) | 90 µg/mL (≈ 246 µM) | 100 µg/mL (≈ 273 µM) | 150 µg/mL (≈ 409 µM) |  |  |  | 
O=C(c1ccccc1)N1CCC(n2cc(-c3noc(-c4ccc(Cl)cc4)n3)nn2)CC1 | 65 µg/mL (≈ 149 µM) |  | 75 µg/mL (≈ 172 µM) | 85 µg/mL (≈ 195 µM) | 100 µg/mL (≈ 230 µM) | inactive |  |  | 
CS(=O)(=O)N1CCC(n2cc(-c3noc(-c4ccccc4)n3)nn2)CC1 | 40 µg/mL (≈ 107 µM) | 40 µg/mL (≈ 107 µM) | 50 µg/mL (≈ 134 µM) | 30 µg/mL (≈ 80.1 µM) | 25 µg/mL (≈ 66.8 µM) |  |  |  | 
CCN1CCC(n2cc(-c3noc(-c4ccccc4)n3)nn2)CC1 | 35 µg/mL (≈ 108 µM) | 47.5 µg/mL (≈ 146 µM) | 90 µg/mL (≈ 277 µM) | 100 µg/mL (≈ 308 µM) | 150 µg/mL (≈ 462 µM) |  |  |  | 
Clc1ccc(COC(Cn2ccnc2)c2ccc(Cl)cc2Cl)c(Cl)c1 (stereo not given) [MICONAZOLE] | 12.5 µg/mL (≈ 30 µM) | 12.5 µg/mL (≈ 30 µM) | 25 µg/mL (≈ 60.1 µM) | 25 µg/mL (≈ 60.1 µM) | 25 µg/mL (≈ 60.1 µM) |  |  |  | 
O=C(c1ccc(Cl)cc1)N1CCC(n2cc(-c3noc(-c4ccccc4)n3)nn2)CC1 | 40 µg/mL (≈ 92 µM) | 42.5 µg/mL (≈ 97.7 µM) | 45 µg/mL (≈ 103 µM) | 40 µg/mL (≈ 92 µM) | 45 µg/mL (≈ 103 µM) |  |  |  | 
O=C(c1ccccc1)N1CCC(n2cc(-c3noc(-c4ccccc4)n3)nn2)CC1 | 65 µg/mL (≈ 162 µM) |  | 90 µg/mL (≈ 225 µM) |  | 100 µg/mL (≈ 250 µM) | inactive |  | inactive | 
CC(=O)N1CCC(n2cc(-c3noc(-c4ccc(Cl)cc4)n3)nn2)CC1 | 150 µg/mL (≈ 402 µM) | 70 µg/mL (≈ 188 µM) | 40 µg/mL (≈ 107 µM) | 30 µg/mL (≈ 80.5 µM) |  |  | inactive |  | 
CS(=O)(=O)N1CCC(n2cc(-c3noc(-c4ccc(Cl)cc4)n3)nn2)CC1 | 15 µg/mL (≈ 36.7 µM) | 15 µg/mL (≈ 36.7 µM) | 30 µg/mL (≈ 73.4 µM) | 35 µg/mL (≈ 85.6 µM) | 40 µg/mL (≈ 97.8 µM) |  |  |  | 
CN1CCC(n2cc(-c3noc(-c4ccc(Cl)cc4)n3)nn2)CC1 | 15 µg/mL (≈ 43.5 µM) | 15 µg/mL (≈ 43.5 µM) | 35 µg/mL (≈ 102 µM) | 50 µg/mL (≈ 145 µM) |  |  | inactive |  | 
CC(C)(C)OC(=O)N1CCC(n2cc(-c3noc(-c4ccccc4)n3)nn2)CC1 | 85 µg/mL (≈ 214 µM) | 100 µg/mL (≈ 252 µM) | 80 µg/mL (≈ 202 µM) |  | 120 µg/mL (≈ 303 µM) |  |  | inactive | 
c1ccc(CN2CCC(n3cc(-c4noc(-c5ccccc5)n4)nn3)CC2)cc1 | 50 µg/mL (≈ 129 µM) | 150 µg/mL (≈ 388 µM) | 50 µg/mL (≈ 129 µM) | 65 µg/mL (≈ 168 µM) | 70 µg/mL (≈ 181 µM) |  |  |  | 
c1ccc(-c2nc(-c3cn(C4CCNCC4)nn3)no2)cc1 | 50 µg/mL (≈ 169 µM) | 100 µg/mL (≈ 337 µM) | 60 µg/mL (≈ 202 µM) | 100 µg/mL (≈ 337 µM) | 90 µg/mL (≈ 304 µM) |  |  |  | 
CCN1CCC(n2cc(-c3noc(-c4ccc(Cl)cc4)n3)nn2)CC1 | 35 µg/mL (≈ 97.5 µM) | 40 µg/mL (≈ 111 µM) | 70 µg/mL (≈ 195 µM) | 80 µg/mL (≈ 223 µM) | 100 µg/mL (≈ 279 µM) |  |  |  | 
CC(=O)N1CCC(n2cc(-c3noc(-c4ccccc4)n3)nn2)CC1 |  | 95 µg/mL (≈ 281 µM) | 35 µg/mL (≈ 103 µM) | 35 µg/mL (≈ 103 µM) |  |  | inactive |  | inactive
CCC(=O)N1CCC(n2cc(-c3noc(-c4ccccc4)n3)nn2)CC1 | 30 µg/mL (≈ 85.1 µM) |  | 50 µg/mL (≈ 142 µM) | 60 µg/mL (≈ 170 µM) |  | inactive | inactive |  | 
Cc1ccc(S(=O)(=O)N2CCC(n3cc(-c4noc(-c5ccccc5)n4)nn3)CC2)cc1 | 45 µg/mL (≈ 99.9 µM) | 37.5 µg/mL (≈ 83.2 µM) | 60 µg/mL (≈ 133 µM) | 70 µg/mL (≈ 155 µM) | 40 µg/mL (≈ 88.8 µM) |  |  |  | 
CCC(=O)N1CCC(n2cc(-c3noc(-c4ccc(Cl)cc4)n3)nn2)CC1 | 30 µg/mL (≈ 77.6 µM) | 100 µg/mL (≈ 259 µM) | 35 µg/mL (≈ 90.5 µM) | 40 µg/mL (≈ 103 µM) |  |  | inactive |  | 
